Data on 7 compounds can be found in ChEMBL document CHEMBL1759875, “Synthesis and biological evaluation of 1-[2-cyano-3,12-dioxooleana-1,9(11)-dien-28-oyl]-4-ethynylimidazole. A novel and highly potent anti-inflammatory and cytoprotective agent” (Bioorg Med Chem Lett, 2011).

One data set has as its system RAW264.7. The data set is described as follows: Inhibition of NO production in INFgamma-stimulated mouse RAW264.7 cells measured after 24 hrs by Griess reaction method. The data set is classed as functional, cell-based. As to conditions: RAW264.7, 24 h. The gist of the method:
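RAW 264.7 mouse macrophages were seeded at 30,000 cells/well in triplicate. The next day they were pre-treated for 2 h with DMSO or compound (0–200 nM), then stimulated with IFN-γ for 24 h. Medium NO was measured by Griess reagent and viability by WST-1. IC₅₀ came from suppression of IFN-γ-induced NO normalized to viability.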
In general terms: Nitrite, measured by Griess reagent, commonly stands in for NO production.

Data set [1] deals with NAD(P)H dehydrogenase [quinone] 1 (Mus musculus) (UniProt Q64669). Kind of data set: Induction of NQO1 activity in mouse Hepa-1c1c7 cells assessed as concentration require to double the specific enzyme activity after 48 hrs. The class given is cell-based. The gist of the method: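 Hepa1c1c7 murine hepatoma cells were seeded at 10,000 cells/well and grown 24 h, then exposed to serial dilutions for 48 h. NQO1 specific enzyme activity was measured, and potency was taken as the concentration that doubles it (CD). Each concentration used eight replicate wells; SD was 5–10%.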
NAD(P)H dehydrogenase [quinone] 1 (Mus musculus), sequence (Q64669 whole entry): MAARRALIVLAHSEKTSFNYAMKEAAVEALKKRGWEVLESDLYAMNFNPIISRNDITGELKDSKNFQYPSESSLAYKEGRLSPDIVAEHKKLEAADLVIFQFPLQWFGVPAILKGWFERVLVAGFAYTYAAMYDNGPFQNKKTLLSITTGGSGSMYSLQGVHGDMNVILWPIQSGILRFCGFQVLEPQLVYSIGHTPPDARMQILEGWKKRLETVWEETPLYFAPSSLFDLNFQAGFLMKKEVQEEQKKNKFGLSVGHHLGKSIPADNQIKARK

Data set [2] is described as follows: Stability of the compound at 4 degC. The class given is physicochemical.
For data set [3], the target named is T1, Heme oxygenase 1 (Mus musculus) (UniProt P14901).
T1 sequence (whole entry): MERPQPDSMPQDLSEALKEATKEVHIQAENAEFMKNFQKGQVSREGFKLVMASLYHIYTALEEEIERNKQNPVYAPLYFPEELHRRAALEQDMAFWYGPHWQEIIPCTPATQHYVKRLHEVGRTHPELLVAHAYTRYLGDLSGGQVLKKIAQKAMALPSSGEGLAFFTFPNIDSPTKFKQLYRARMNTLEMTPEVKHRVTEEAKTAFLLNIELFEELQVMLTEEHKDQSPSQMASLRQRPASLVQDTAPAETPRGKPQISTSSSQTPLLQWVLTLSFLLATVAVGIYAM
Kind of data set: Induction of HO1 activity in mouse RAW264.7 cells at 30 to 100 nM after 16 hrs. The class given is cell-based. The gist of the method: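 RAW 264.7 mouse macrophages were plated at 100,000 cells/well and treated the next day with DMSO or compound for 16 h (overnight). Cells were harvested in tricine sample buffer with b-ME. Lysates were run on SDS–PAGE and immunoblotted for HO-1, with GAPDH as the reference protein.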

Each structure is given as a SMILES string. Active and inactive are the calls of the source. The rule behind the calls is not given here.

The IC50 is the concentration at which inhibition is half-maximal.

For `CC1(C)CC[C@]2(C(=O)n3ccnc3)CC[C@]3(C)[C@H](C(=O)C=C4[C@@]5(C)C=C(C#N)C(=O)C(C)(C)[C@@H]5CC[C@]43C)[C@@H]2C1`, in the data set with RAW264.7, the IC50 was determined as 0.6 nM. Moreover, the CD in data set [1] turned out to be 0.2 nM. In data set [2], this compound returned a Stability of 1 yr.
`C#Cc1nccn1C(=O)[C@]12CCC(C)(C)C[C@H]1[C@H]1C(=O)C=C3[C@@]4(C)C=C(C#N)C(=O)C(C)(C)[C@@H]4CC[C@@]3(C)[C@]1(C)CC2` yielded an IC50 with RAW264.7 of 2.3 nM. Further, the CD in data set [1] turned out to be 0.9 nM. Moreover, the result in data set [3] was Active. This compound also returned a Stability in data set [2] of 3 yr.
The like results for `CC#Cc1nc(C)cn1C(=O)[C@]12CCC(C)(C)C[C@H]1[C@H]1C(=O)C=C3[C@@]4(C)C=C(C#N)C(=O)C(C)(C)[C@@H]4CC[C@@]3(C)[C@]1(C)CC2` were, in that order, 2 nM, 0.4 nM, “Active” and 3 yr.
The compound `CC1(C)CC[C@]2(C(=O)O)CC[C@]3(C)[C@H](C(=O)C=C4[C@@]5(C)C=C(C#N)C(=O)C(C)(C)[C@@H]5CC[C@]43C)[C@@H]2C1` [BARDOXOLONE] returned an IC50 in the data set on RAW264.7 of 11 nM. Moreover, the CD in data set [1] came out at 3 nM.
With `C#Cc1cn(C(=O)[C@]23CCC(C)(C)C[C@H]2[C@H]2C(=O)C=C4[C@@]5(C)C=C(C#N)C(=O)C(C)(C)[C@@H]5CC[C@@]4(C)[C@]2(C)CC3)cn1`, the IC50 with RAW264.7 came out at 1.4 nM. For the same compound, the CD in data set [1] was 0.4 nM. Also, the outcome in data set [3] was Active. This compound yielded a Stability in data set [2] of 3 yr.
Regarding `CC1(C)CC[C@]2(C(=O)n3cnc(C#Cc4ccccc4)c3)CC[C@]3(C)[C@H](C(=O)C=C4[C@@]5(C)C=C(C#N)C(=O)C(C)(C)[C@@H]5CC[C@]43C)[C@@H]2C1`, in the data set on RAW264.7, half-maximal inhibition (IC50) required 7.8 nM.
The compound `CC1(C)CC[C@]2(C(=O)n3ccnc3C#Cc3ccccc3)CC[C@]3(C)[C@H](C(=O)C=C4[C@@]5(C)C=C(C#N)C(=O)C(C)(C)[C@@H]5CC[C@]43C)[C@@H]2C1` had an IC50 with RAW264.7 of 4 nM. In addition, the CD in data set [1] was determined as 1.2 nM. Besides, the outcome in data set [3] was Active. Further, in data set [2], the Stability was 3 yr.
